Laboratory results taken from ChEMBL document CHEMBL1944507, “Structure-activity relationships for amide-, carbamate-, and urea-linked analogues of the tuberculosis drug (6S)-2-nitro-6-{[4-(trifluoromethoxy)benzyl]oxy}-6,7-dihydro-5H-imidazo[2,1-b][1,3]oxazine (PA-824)” (J Med Chem, 2012).
In brackets after ≈: the same amount, converted by molar mass.

Tests used:
[1] = test system: Mycobacterium tuberculosis; test: Antimicrobial activity against Mycobacterium tuberculosis H37Rv ATCC 27294 harboring pFCA-lux AB gene measured under aerobic condition after 8 days by luminescence analysis; format: functional; details: H37Rv ATCC 27294, 192 h
Outline: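 MABA: replicating M. tb H37Rv exposed to compound aerobically for 8 days. […] Mean of at least two independent determinations ± SD.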

[2] = test system: Mycobacterium tuberculosis; test: Antimicrobial activity against Mycobacterium tuberculosis H37Rv ATCC 27294 harboring pFCA-lux AB gene measured under anaerobic condition after 11 days by luminescence analysis; format: functional; details: H37Rv ATCC 27294, 264 h
Outline: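 LORA: luminescence-based low-oxygen-recovery assay on nonreplicating M. tb, 11-day anaerobic exposure. MIC is the mean of at least two independent determinations ± SD.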

SMILES | MIC [1] [µM] | MIC [2] [µM]
O=C(N[C@@H]1COc2nc([N+](=O)[O-])cn2C1)c1ccc(OC(F)(F)F)cc1 | 1.8 (≈ 0.67 µg/mL) | 
CN(C(=O)c1cccc(OC(F)(F)F)c1)[C@@H]1COc2nc([N+](=O)[O-])cn2C1 | 24 (≈ 9.27 µg/mL) | > 64
CN(C(=O)c1ccc(OC(F)(F)F)cc1)[C@@H]1COc2nc([N+](=O)[O-])cn2C1 | 22 (≈ 8.5 µg/mL) | > 64
O=[N+]([O-])c1cn2c(n1)OC[C@@H](NS(=O)(=O)c1ccccc1OC(F)(F)F)C2 | > 64 | > 64
O=[N+]([O-])c1cn2c(n1)OC[C@@H](NS(=O)(=O)c1cccc(OC(F)(F)F)c1)C2 | > 64 | > 64
O=[N+]([O-])c1cn2c(n1)OC[C@@H](NS(=O)(=O)c1ccc(OC(F)(F)F)cc1)C2 | 9.7 (≈ 3.96 µg/mL) | > 64
CN([C@@H]1COc2nc([N+](=O)[O-])cn2C1)S(=O)(=O)c1ccccc1OC(F)(F)F | 20 (≈ 8.45 µg/mL) | 45 (≈ 19 µg/mL)
CN([C@@H]1COc2nc([N+](=O)[O-])cn2C1)S(=O)(=O)c1cccc(OC(F)(F)F)c1 | 12 (≈ 5.07 µg/mL) | 64 (≈ 27 µg/mL)
CN([C@@H]1COc2nc([N+](=O)[O-])cn2C1)S(=O)(=O)c1ccc(OC(F)(F)F)cc1 | 0.53 (≈ 0.224 µg/mL) | 22 (≈ 9.29 µg/mL)
O=C(Cc1ccc(OC(F)(F)F)cc1)N[C@@H]1COc2nc([N+](=O)[O-])cn2C1 | 0.27 (≈ 0.104 µg/mL) | 21 (≈ 8.11 µg/mL)
O=C(CN[C@@H]1COc2nc([N+](=O)[O-])cn2C1)c1ccc(OC(F)(F)F)cc1 | 7.6 (≈ 2.94 µg/mL) | > 64
O=C(CN[C@@H]1COc2nc([N+](=O)[O-])cn2C1)Nc1ccc(OC(F)(F)F)cc1 | 0.7 (≈ 0.281 µg/mL) | 46 (≈ 18.5 µg/mL)
O=C(N[C@@H]1COc2nc([N+](=O)[O-])cn2C1)Oc1ccc(OC(F)(F)F)cc1 | > 64 | 64 (≈ 24.8 µg/mL)
O=C(N[C@@H]1COc2nc([N+](=O)[O-])cn2C1)OCc1ccc(OC(F)(F)F)cc1 | 0.15 (≈ 0.0603 µg/mL) | 11 (≈ 4.43 µg/mL)
O=C(Nc1ccc(OC(F)(F)F)cc1)N[C@@H]1COc2nc([N+](=O)[O-])cn2C1 | 0.23 (≈ 0.0891 µg/mL) | 4.2 (≈ 1.63 µg/mL)
O=C(N[C@@H]1COc2nc([N+](=O)[O-])cn2C1)OCc1ccc(-c2ccc(OC(F)(F)F)cc2)cc1 | 0.11 (≈ 0.0526 µg/mL) | 5 (≈ 2.39 µg/mL)
O=C(N[C@@H]1COc2nc([N+](=O)[O-])cn2C1)OCc1ccc(-c2ccc(C(F)(F)F)nc2)cc1 | 0.23 (≈ 0.107 µg/mL) | 4.7 (≈ 2.18 µg/mL)

SMILES | MIC [1] [µM] | MIC [2] [µM]
O=C(N[C@@H]1COc2nc([N+](=O)[O-])cn2C1)OCc1ccc(-c2ccc(F)nc2)cc1 | 0.34 (≈ 0.141 µg/mL) | 4.3 (≈ 1.78 µg/mL)
O=C(Nc1cccc(-c2ccc(C(F)(F)F)cc2)c1)N[C@@H]1COc2nc([N+](=O)[O-])cn2C1 | 0.035 (≈ 0.0157 µg/mL) | 3.6 (≈ 1.61 µg/mL)
O=C(Nc1cccc(-c2ccc(F)cc2)c1)N[C@@H]1COc2nc([N+](=O)[O-])cn2C1 | 0.03 (≈ 0.0119 µg/mL) | 3.8 (≈ 1.51 µg/mL)
O=C(Nc1cccc(-c2ccc(OC(F)(F)F)cc2)c1)N[C@@H]1COc2nc([N+](=O)[O-])cn2C1 | 0.25 (≈ 0.116 µg/mL) | 5.8 (≈ 2.69 µg/mL)
O=C(Nc1cccc(-c2ccc(C(F)(F)F)nc2)c1)N[C@@H]1COc2nc([N+](=O)[O-])cn2C1 | 0.22 (≈ 0.0986 µg/mL) | 13 (≈ 5.83 µg/mL)
O=C(Nc1cccc(-c2ccc(F)nc2)c1)N[C@@H]1COc2nc([N+](=O)[O-])cn2C1 | 0.23 (≈ 0.0916 µg/mL) | 15 (≈ 5.98 µg/mL)
O=C(Nc1ccc(-c2ccc(C(F)(F)F)cc2)cc1)N[C@@H]1COc2nc([N+](=O)[O-])cn2C1 | 0.19 (≈ 0.085 µg/mL) | > 32
O=C(Nc1ccc(-c2ccc(F)cc2)cc1)N[C@@H]1COc2nc([N+](=O)[O-])cn2C1 | 1.3 (≈ 0.517 µg/mL) | 9.1 (≈ 3.62 µg/mL)
O=C(Nc1ccc(-c2ccc(OC(F)(F)F)cc2)cc1)N[C@@H]1COc2nc([N+](=O)[O-])cn2C1 | 0.06 (≈ 0.0278 µg/mL) | 18 (≈ 8.34 µg/mL)
O=C(NCc1ccc(-c2ccc(OC(F)(F)F)cc2)cc1)N[C@@H]1COc2nc([N+](=O)[O-])cn2C1 | 1 (≈ 0.477 µg/mL) | 32 (≈ 15.3 µg/mL)
O=C(NCc1ccc(-c2ccc(C(F)(F)F)nc2)cc1)N[C@@H]1COc2nc([N+](=O)[O-])cn2C1 | 0.4 (≈ 0.185 µg/mL) | > 32
O=C(Nc1cccc(-c2ccc(C(F)(F)F)cc2)c1)O[C@@H]1COc2nc([N+](=O)[O-])cn2C1 | 0.04 (≈ 0.0179 µg/mL) | 1 (≈ 0.448 µg/mL)
O=C(Nc1cccc(-c2ccc(F)cc2)c1)O[C@@H]1COc2nc([N+](=O)[O-])cn2C1 | 0.027 (≈ 0.0108 µg/mL) | 1.5 (≈ 0.598 µg/mL)
O=C(Nc1cccc(-c2ccc(OC(F)(F)F)cc2)c1)O[C@@H]1COc2nc([N+](=O)[O-])cn2C1 | 0.06 (≈ 0.0279 µg/mL) | 0.85 (≈ 0.395 µg/mL)
O=C(Nc1cccc(-c2ccc(C(F)(F)F)nc2)c1)O[C@@H]1COc2nc([N+](=O)[O-])cn2C1 | 0.11 (≈ 0.0494 µg/mL) | 2.9 (≈ 1.3 µg/mL)
O=C(Nc1cccc(-c2ccc(F)nc2)c1)O[C@@H]1COc2nc([N+](=O)[O-])cn2C1 | 0.24 (≈ 0.0958 µg/mL) | 5.8 (≈ 2.32 µg/mL)
O=C(Nc1ccc(-c2ccc(C(F)(F)F)cc2)cc1)O[C@@H]1COc2nc([N+](=O)[O-])cn2C1 | 0.055 (≈ 0.0247 µg/mL) | > 32
